Data taken from ChEMBL document CHEMBL1123191, “Allergenic alpha-methylene-gamma-butyrolactones. Study of the capacity of beta-acetoxy- and beta-hydroxy-alpha-methylene-gamma-butyrolactones to induce allergic contact dermatitis in guinea pigs” (1986).

Tests used:
Cavia porcellus [1] = species: Cavia porcellus; experiment: Compound was measured for open epicutaneous test on sensitized guinea pig after sensitization of compound (Acetic acid 3-methylene-2-oxo-1-oxa-spiro[4.5]dec-4-yl ester); format: functional
Outline: (§1)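 Female Albino Himalayan spotted guinea pigs (300-500 g) sensitized by FCAT: hapten emulsified in Freund's complete adjuvant, 0.1 mL intradermal in shaved nuchal region, three injections on alternate days. After 2-week rest, 25 μL of 2% lactone in CH2Cl2 (others at same molar concentration) applied to 2-cm² area of shaved flank. Read at 24 h, scale 0-3.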

Cavia porcellus [2] = species: Cavia porcellus; experiment: Compound was measured for open epicutaneous test on sensitized guinea pig after sensitization of compound (Acetic acid 4-methylene-5-oxo-tetrahydro-furan-3-yl ester); format: functional; outline: as §1
Cavia porcellus [3] = species: Cavia porcellus; experiment: Compound was measured for open epicutaneous test on sensitized guinea pig after sensitization of compound (4-Hydroxy-3-methylene-dihydro-furan-2-one); format: functional; outline: as §1
Cavia porcellus [4] = species: Cavia porcellus; experiment: Compound was measured for open epicutaneous test on sensitized guinea pig after sensitization of compound (4-Hydroxy-3-methylene-1-oxa-spiro[4.5]decan-2-one); format: functional; outline: as §1
Cavia porcellus [5] = species: Cavia porcellus; experiment: Compound was measured for open epicutaneous test on sensitized guinea pig after sensitization of compound itself; format: functional; outline: as §1
Cavia porcellus [6] = species: Cavia porcellus; experiment: Compound was measured for open epicutaneous test on sensitized guinea pig after sensitization of compound (3-Methylene-1-oxa-spiro[4.5]decan-2-one); format: functional; outline: as §1
Cavia porcellus [7] = species: Cavia porcellus; experiment: Compound was measured for open epicutaneous test on sensitized guinea pig after sensitization of compound (4-Hydroxy-3-methylene-dihydro-furan-2-one) average skin reaction; format: functional; outline: as §1
Cavia porcellus [8] = species: Cavia porcellus; experiment: Compound was measured for open epicutaneous test on sensitized guinea pig after sensitization of compound (4-Hydroxy-3-methylene-1-oxa-spiro[4.5]decan-2-one). average skin reaction.; format: functional; outline: as §1
Cavia porcellus [9] = species: Cavia porcellus; experiment: Compound was measured for open epicutaneous test on sensitized guinea pig after sensitization of compound (3-Methylene-1-oxa-spiro[4.5]decan-2-one) average skin reaction.; format: functional; outline: as §1
Cavia porcellus [10] = species: Cavia porcellus; experiment: Compound was measured for open epicutaneous test on sensitized guinea pig after sensitization of compound (Acetic acid 4-methylene-5-oxo-tetrahydro-furan-3-yl ester) average skin reaction; format: functional; outline: as §1
Cavia porcellus [11] = species: Cavia porcellus; experiment: Compound was measured for open epicutaneous test on sensitized guinea pig after sensitization of compound 1a

`C=C1C(=O)OC[C@@H]1O` showed a Sensitized animals (Cavia porcellus [1]) of 0, a Sensitized animals (Cavia porcellus [2]) of 6 and a Sensitized animals (Cavia porcellus [3]) of 6. For the same compound, the Sensitized animals (Cavia porcellus [4]) was 0, the Sensitized animals (Cavia porcellus [5]) was 6 and the Sensitized animals (Cavia porcellus [6]) was 0.
`C=C1C(=O)OC2(CCCCC2)[C@@H]1OC(C)=O` was tested, and the Average skin reaction (Cavia porcellus [7]) was 0, the Average skin reaction (Cavia porcellus [1]) was 3 and the Sensitized animals (Cavia porcellus [1]) was 6. It also gave an Average skin reaction (Cavia porcellus [8]) of 1.8, an Average skin reaction (Cavia porcellus [9]) of 1.7 and a Sensitized animals (Cavia porcellus [2]) of 0. It also gave an Average skin reaction (Cavia porcellus [10]) of 0, an Average skin reaction (Cavia porcellus [11]) of 0 and a Sensitized animals (Cavia porcellus [3]) of 0. It also gave a Sensitized animals (Cavia porcellus [4]) of 6, a Sensitized animals (Cavia porcellus [5]) of 6 and a Sensitized animals (Cavia porcellus [6]) of 6.
`C=C1C(=O)OC2(CCCCC2)[C@@H]1O` showed an Average skin reaction (Cavia porcellus [7]) of 0, an Average skin reaction (Cavia porcellus [1]) of 0.5 and a Sensitized animals (Cavia porcellus [1]) of 6. It also gave an Average skin reaction (Cavia porcellus [8]) of 0.7, an Average skin reaction (Cavia porcellus [9]) of 0.4 and a Sensitized animals (Cavia porcellus [2]) of 0. For the same compound, the Average skin reaction (Cavia porcellus [10]) was 0, the Average skin reaction (Cavia porcellus [11]) was 0 and the Sensitized animals (Cavia porcellus [3]) was 0. The Sensitized animals (Cavia porcellus [4]) was 6, the Sensitized animals (Cavia porcellus [5]) was 0 and the Sensitized animals (Cavia porcellus [6]) was 6.
`C=C1C(=O)OC[C@@H]1OC(C)=O` was tested, and the Average skin reaction (Cavia porcellus [7]) was 0.3, the Average skin reaction (Cavia porcellus [1]) was 0 and the Sensitized animals (Cavia porcellus [1]) was 0. The Average skin reaction (Cavia porcellus [8]) was 0, the Average skin reaction (Cavia porcellus [9]) was 0 and the Sensitized animals (Cavia porcellus [2]) was 6. For the same compound, the Average skin reaction (Cavia porcellus [10]) was 0.8, the Average skin reaction (Cavia porcellus [11]) was 0.4 and the Sensitized animals (Cavia porcellus [3]) was 4. The Sensitized animals (Cavia porcellus [4]) was 0, the Sensitized animals (Cavia porcellus [5]) was 6 and the Sensitized animals (Cavia porcellus [6]) was 0.
Work on `C=C1CC2(CCCCC2)OC1=O` yielded an Average skin reaction (Cavia porcellus [7]) of 0, an Average skin reaction (Cavia porcellus [1]) of 0.8 and a Sensitized animals (Cavia porcellus [1]) of 6. It also gave an Average skin reaction (Cavia porcellus [8]) of 1.7, an Average skin reaction (Cavia porcellus [9]) of 1.2 and a Sensitized animals (Cavia porcellus [2]) of 0. For the same compound, the Average skin reaction (Cavia porcellus [10]) was 0, the Average skin reaction (Cavia porcellus [11]) was 0 and the Sensitized animals (Cavia porcellus [3]) was 0. For the same compound, the Sensitized animals (Cavia porcellus [4]) was 6, the Sensitized animals (Cavia porcellus [5]) was 0 and the Sensitized animals (Cavia porcellus [6]) was 6.
Compound `C=C1CCOC1=O` [TULIPALINE A] has an Average skin reaction (Cavia porcellus [7]) of 1.1, an Average skin reaction (Cavia porcellus [1]) of 0 and a Sensitized animals (Cavia porcellus [1]) of 0. It also gave an Average skin reaction (Cavia porcellus [8]) of 0, an Average skin reaction (Cavia porcellus [9]) of 0 and a Sensitized animals (Cavia porcellus [2]) of 6. It also gave an Average skin reaction (Cavia porcellus [10]) of 1.1, an Average skin reaction (Cavia porcellus [11]) of 2 and a Sensitized animals (Cavia porcellus [3]) of 6. It also gave a Sensitized animals (Cavia porcellus [4]) of 0, a Sensitized animals (Cavia porcellus [5]) of 6 and a Sensitized animals (Cavia porcellus [6]) of 0.
